Reference: ChEMBL document CHEMBL1156979, “The impact of polyether chain length on the iron clearing efficiency and physiochemical properties of desferrithiocin analogues” (J Med Chem, 2010)
Calls of active or inactive are those of the source. The rule behind the calls is not given here.

Experiments:
Rattus norvegicus [1] = assay: Iron-clearing efficiency in non-iron-overloaded and bile duct-cannulated Sprague-Dawley rat at 300 umol/kg, po after 48 hrs relative to control; assay type: functional
In short: (§1)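 Non-iron-overloaded male Sprague-Dawley rats (400–450 g), bile duct-cannulated, given a single oral dose of 300 μmol/kg, either by gavage as monosodium salt or in capsules. Bile was collected at 3 h intervals for up to 48 h and urine every 24 h. Iron was measured by flame absorption spectroscopy. ICE = 24-h iron excretion of treated rats minus controls, divided by theoretical output (2:1 ligand:iron); percent. Mean ± SEM; one-tailed t-test.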

Rattus norvegicus [2] = assay: Iron-clearing efficiency in non-iron-overloaded and bile duct-cannulated Sprague-Dawley rat assessed as bile iron excretion at 300 umol/kg, po after 48 hrs relative to control; assay type: functional
In short: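 Male Sprague-Dawley rats (400–450 g), non-iron-overloaded and bile duct-cannulated, were dosed orally at 300 μmol/kg, either by gavage as the monosodium salt (1 equiv NaOH added to the free acid in distilled water) or in capsules. Bile was collected at 3 h intervals for up to 48 h and urine at 24 h intervals. Iron efficiency was calculated as treated minus control iron excretion, divided by the theoretical output for a 2:1 ligand:iron complex, expressed as %; values are mean ± SEM.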

Rattus norvegicus [3] = assay: Iron-clearing efficiency in non-iron-overloaded and bile duct-cannulated Sprague-Dawley rat assessed as urine iron excretion at 300 umol/kg, po after 48 hrs relative to control; assay type: functional
Rattus norvegicus [4] = assay: Toxicity in Sprague-Dawley rat assessed as histopathological examination at 384 umol/kg, po qd for 10 days measured after 24 hrs last post dose; assay type: organism-based; conditions: in vivo
In short: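 Male Sprague-Dawley rats (300–350 g), fasted overnight, were dosed orally once daily for 10 d. Dosing was 384 μmol/kg/d (capsules or by gavage as monosodium salt) or 192 μmol/kg/d (capsules). Age-matched untreated controls. Rats were euthanized 24 h after the last dose (day 11), and extensive tissues were examined histopathologically.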

Rattus norvegicus [5] = assay: Iron-clearing efficiency in non-iron-overloaded and bile duct-cannulated Sprague-Dawley rat assessed as reduction of renal iron content at 384 umol/kg, po qd for 10 days administered as gelatin capsules relative to control; assay type: functional; parameters: scale not given: the % may be the effect or the level left
Rattus norvegicus [6] = assay: Iron-clearing efficiency in non-iron-overloaded and bile duct-cannulated Sprague-Dawley rat assessed as reduction of renal iron content at 384 umol/kg, po qd for 10 days administered as monosodium salt relative to control; assay type: functional; parameters: scale not given: the % may be the effect or the level left
Rattus norvegicus [7] = assay: Iron-clearing efficiency in non-iron-overloaded and bile duct-cannulated Sprague-Dawley rat assessed as reduction of liver iron content at 384 umol/kg, po qd for 10 days administered as gelatin capsules relative to control; assay type: functional; parameters: scale not given: the % may be the effect or the level left
Rattus norvegicus [8] = assay: Iron-clearing efficiency in non-iron-overloaded and bile duct-cannulated Sprague-Dawley rat assessed as reduction of liver iron content at 384 umol/kg, po qd for 10 days administered as monosodium salt relative to control; assay type: functional; parameters: scale not given: the % may be the effect or the level left
Rattus norvegicus [9] = assay: Iron-clearing efficiency in non-iron-overloaded and bile duct-cannulated Sprague-Dawley rat assessed as reduction of cardiac iron content at 384 umol/kg, po qd for 10 days administered as gelatin capsules relative to control; assay type: functional, Heart; parameters: scale not given: the % may be the effect or the level left
Rattus norvegicus [10] = assay: Iron-clearing efficiency in non-iron-overloaded and bile duct-cannulated Sprague-Dawley rat assessed as reduction of cardiac iron content at 384 umol/kg, po qd for 10 days administered as monosodium salt relative to control; assay type: functional, Heart; parameters: scale not given: the % may be the effect or the level left
Rattus norvegicus [11] = assay: Toxicity in Sprague-Dawley rat assessed as histopathological examination at 384 umol/kg, po qd for 10 days; conditions: in vivo, 240 h
Sapajus apella [12] = assay: Iron-clearing efficiency in iron-overloaded Cebus apella at 75 umol/kg, po measured daily once for 2 days by flame absorption spectroscopy relative to control; assay type: functional
In short: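 Iron-overloaded Cebus apella (3.5–4 kg; iv iron dextran to about 500 mg Fe/kg, ≥60 days before use) dosed orally at 75 μmol/kg, by gavage as monosodium salt (1 equiv NaOH in distilled water) or in capsules. Feces and urine collected every 24 h from 4 days pre-drug to 5 days post-drug; iron by flame absorption spectroscopy. ICE = 2-day post-drug iron minus 4-day baseline average, divided by theoretical output (2:1 ligand:iron); percent. Performance ratio = mean primate ICE/rodent ICE.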

Sapajus apella [13] = assay: Iron-clearing efficiency in iron-overloaded Cebus apella assessed as feces iron excretion at 75 umol/kg, po measured daily once for 5 days by lame absorption spectroscopy relative to control; assay type: functional
Sapajus apella [14] = assay: Iron-clearing efficiency in iron-overloaded Cebus apella assessed as urine iron excretion at 75 umol/kg, po measured daily once for 5 days by lame absorption spectroscopy relative to control; assay type: functional
Sapajus apella [15] = assay: Iron-clearing efficiency in iron-overloaded Cebus apella at 150 umol/kg, po measured daily once for 2 days by flame absorption spectroscopy relative to control; assay type: functional
Sapajus apella [16] = assay: Iron-clearing efficiency in iron-overloaded Cebus apella assessed as feces iron excretion at 150 umol/kg, po measured daily once for 5 days by lame absorption spectroscopy relative to control; assay type: functional
Sapajus apella [17] = assay: Iron-clearing efficiency in iron-overloaded Cebus apella assessed as urine iron excretion at 150 umol/kg, po measured daily once for 5 days by lame absorption spectroscopy relative to control; assay type: functional
Rattus norvegicus [18] = assay: Iron-clearing efficiency in non-iron-overloaded and bile duct-cannulated Sprague-Dawley rat assessed as time required to maximum bile iron excretion at 300 umol/kg, po; assay type: functional; in short: as §1
Rattus norvegicus [19] = assay: Iron-clearing efficiency in non-iron-overloaded and bile duct-cannulated Sprague-Dawley rat assessed as complete bile iron excretion at 300 umol/kg, po; assay type: functional; in short: as §1
Rattus norvegicus [20] = assay: Iron-clearing efficiency in non-iron-overloaded and bile duct-cannulated Sprague-Dawley rat assessed as bile iron excretion at 300 umol/kg, po up to 12 hrs; assay type: functional, organism-based; in short: as §1

Structure (SMILES): COCCOCCOc1ccc(C2=N[C@@](C)(C(=O)O)CS2)c(O)c1 [SP-420]
- Activity (Rattus norvegicus [1]): 26.7%
- Activity (Rattus norvegicus [2]): 97%
- Activity (Rattus norvegicus [3]): 3%
- Activity (Rattus norvegicus [4]): Non-toxic
- Activity (Rattus norvegicus [5]): 7.4%
- Activity (Rattus norvegicus [6]): 24.8%
- Activity (Rattus norvegicus [7]): >35%
- Activity (Rattus norvegicus [8]): >35%
- Activity (Rattus norvegicus [9]): 6.9%
- Activity (Rattus norvegicus [10]): 9.9%
- Activity (Rattus norvegicus [11]): Toxic

Structure (SMILES): COCCOCCOc1ccc(C2=N[C@@](C)(C(=O)[O-])CS2)c(O)c1.[Na+]
- Activity (Sapajus apella [12]): 26.3%
- Activity (Sapajus apella [13]): 83%
- Activity (Sapajus apella [14]): 7%

Structure (SMILES): COc1ccc(C2=N[C@@](C)(C(=O)[O-])CS2)c(O)c1.[Na+]
- Activity (Sapajus apella [15]): 24.4%
- Activity (Sapajus apella [16]): 91%
- Activity (Sapajus apella [17]): 9%

Structure (SMILES): C[C@]1(C(=O)[O-])CSC(c2ccc(O)cc2O)=N1.[Na+] [DEFERITRIN SODIUM]
- Activity (Sapajus apella [15]): 16.8%
- Activity (Sapajus apella [16]): 88%
- Activity (Sapajus apella [17]): 12%
- Time (Rattus norvegicus [18]): 3 h
- Time (Rattus norvegicus [19]): 9 h

Structure (SMILES): COCCOCCOCCOc1ccc(C2=N[C@@](C)(C(=O)O)CS2)c(O)c1
- Activity (Sapajus apella [15]): 25.4%
- Activity (Sapajus apella [16]): 96%
- Activity (Sapajus apella [17]): 4%
- Time (Rattus norvegicus [18]): 3 h
- Activity (Rattus norvegicus [20]): Active
